From ChEMBL document CHEMBL4007505 (J Med Chem, 2017)
pEC50, pIC50, pKi: −log10 of the molar value. Activity calls are given as the source filed them. No cut-off for these calls is given here.

What was measured:
[1] = target: Sodium-dependent noradrenaline transporter (Homo sapiens, UniProt P23975); experiment: Enhancing of [3H]mazindol binding to recombinant human NET expressed in HEK293 cell membranes preincubated for 10 mins followed by radioligand addition measured after 90 mins by micro beta scintillation counting analysis
[2] = target: T1, Sodium-dependent serotonin transporter (Homo sapiens, UniProt P31645); experiment: Enhancing of [125I]RTI-55 binding to recombinant human SERT expressed in HEK293 cell membranes preincubated for 10 mins followed by radioligand addition measured after 90 mins by micro beta scintillation counting analysis
[3] = target: T2, Sodium-dependent dopamine transporter (Homo sapiens, UniProt Q01959); experiment: Enhancing of [3H]mazindol binding to recombinant human DAT expressed in HEK293 cell membranes preincubated for 10 mins followed by radioligand addition measured after 90 mins by micro beta scintillation counting analysis; design: concentration or dose not given beside the values
Procedure, shortened: (§1)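 Membranes of HEK-293 cells stably expressing hDAT, hNET or hSERT. […] Compound preincubated 10 min at room temperature, then [125I]23 (40-80 pM final) or [3H]26 (1-3 nM for DAT and NET, 10-13 nM for SERT) added. Incubated 90 min at room temperature in the dark, then filtered. EC50 or Ki; mean ± SEM.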

[4] = target: Alpha-2B adrenergic receptor (Homo sapiens, UniProt P18089); experiment: Displacement of [3H]Rauwolscine from human adrenergic alpha2B receptor
[5] = target: T2, Sodium-dependent dopamine transporter; experiment: Enhancing of [125I]RTI-55 binding to recombinant human DAT expressed in HEK293 cell membranes preincubated for 10 mins followed by radioligand addition measured after 90 mins by micro beta scintillation counting analysis; design: concentration or dose not given beside the values; procedure, shortened: as §1
[6] = target: T2, Sodium-dependent dopamine transporter; experiment: Inhibition of recombinant human DAT expressed in HEK293 cell […] as reduction in [3H]-DA uptake incubated for 22 mins by micro beta scintillation counting analysis
[7] = target: T3, 5-hydroxytryptamine receptor 2C (Homo sapiens, UniProt P28335); experiment: Displacement of [3H]Mesulergine from human 5-HT2C receptor
T3 sequence (P28335 whole entry): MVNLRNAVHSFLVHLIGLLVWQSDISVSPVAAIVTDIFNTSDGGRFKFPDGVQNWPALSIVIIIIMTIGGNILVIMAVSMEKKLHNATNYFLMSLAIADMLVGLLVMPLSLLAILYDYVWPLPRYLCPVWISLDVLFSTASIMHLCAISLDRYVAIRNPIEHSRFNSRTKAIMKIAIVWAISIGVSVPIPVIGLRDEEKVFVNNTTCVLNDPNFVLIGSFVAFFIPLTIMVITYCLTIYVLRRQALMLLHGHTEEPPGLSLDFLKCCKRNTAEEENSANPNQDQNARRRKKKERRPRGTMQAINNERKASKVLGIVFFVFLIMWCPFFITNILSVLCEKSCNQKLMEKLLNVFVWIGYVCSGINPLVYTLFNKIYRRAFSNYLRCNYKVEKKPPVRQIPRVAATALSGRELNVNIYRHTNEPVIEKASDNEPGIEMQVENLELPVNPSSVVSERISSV

[8] = target: T1, Sodium-dependent serotonin transporter; experiment: Enhancing of [3H]mazindol binding to recombinant human SERT expressed in HEK293 cell membranes preincubated for 10 mins followed by radioligand addition measured after 90 mins by micro beta scintillation counting analysis
Target sequence in this assay (P31645 whole entry): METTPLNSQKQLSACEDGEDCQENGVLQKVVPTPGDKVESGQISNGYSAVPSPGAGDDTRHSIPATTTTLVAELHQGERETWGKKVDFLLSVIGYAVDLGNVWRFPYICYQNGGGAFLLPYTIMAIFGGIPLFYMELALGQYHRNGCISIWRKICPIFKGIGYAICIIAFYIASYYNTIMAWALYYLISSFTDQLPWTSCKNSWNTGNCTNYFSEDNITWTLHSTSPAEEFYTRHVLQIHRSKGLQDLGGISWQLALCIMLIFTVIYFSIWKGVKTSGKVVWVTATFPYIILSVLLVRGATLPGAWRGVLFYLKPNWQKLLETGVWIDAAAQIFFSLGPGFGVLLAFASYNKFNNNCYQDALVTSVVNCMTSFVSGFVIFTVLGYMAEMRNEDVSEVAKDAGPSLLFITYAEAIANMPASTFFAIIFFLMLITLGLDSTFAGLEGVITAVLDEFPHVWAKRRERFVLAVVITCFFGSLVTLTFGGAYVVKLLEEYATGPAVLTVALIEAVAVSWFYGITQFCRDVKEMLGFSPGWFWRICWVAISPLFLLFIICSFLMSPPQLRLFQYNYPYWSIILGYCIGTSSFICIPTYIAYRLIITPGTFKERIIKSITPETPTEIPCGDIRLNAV

[9] = target: T4, Alpha-1D adrenergic receptor (Homo sapiens, UniProt P25100); experiment: Displacement of [3H]Prazosin from human adrenergic alpha1D receptor
T4 sequence (P25100 whole entry): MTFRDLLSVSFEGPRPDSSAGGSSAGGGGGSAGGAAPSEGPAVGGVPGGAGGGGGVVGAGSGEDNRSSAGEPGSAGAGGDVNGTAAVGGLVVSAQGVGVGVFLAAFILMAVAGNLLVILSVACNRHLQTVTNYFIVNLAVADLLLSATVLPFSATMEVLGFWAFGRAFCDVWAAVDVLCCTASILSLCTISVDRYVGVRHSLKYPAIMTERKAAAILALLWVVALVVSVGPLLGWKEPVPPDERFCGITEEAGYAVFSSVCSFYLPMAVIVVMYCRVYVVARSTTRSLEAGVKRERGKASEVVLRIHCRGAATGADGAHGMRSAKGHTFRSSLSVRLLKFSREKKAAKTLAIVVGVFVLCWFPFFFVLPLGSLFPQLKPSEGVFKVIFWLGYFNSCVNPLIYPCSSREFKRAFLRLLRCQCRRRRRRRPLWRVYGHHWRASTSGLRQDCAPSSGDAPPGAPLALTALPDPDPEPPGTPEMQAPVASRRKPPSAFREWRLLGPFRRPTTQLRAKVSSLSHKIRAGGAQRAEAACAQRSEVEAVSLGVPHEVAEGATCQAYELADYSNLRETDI

[10] = target: T5, Alpha-1A adrenergic receptor (Homo sapiens, UniProt P35348); experiment: Displacement of [3H]Prazosin from human adrenergic alpha1A receptor
T5 sequence (P35348 whole entry): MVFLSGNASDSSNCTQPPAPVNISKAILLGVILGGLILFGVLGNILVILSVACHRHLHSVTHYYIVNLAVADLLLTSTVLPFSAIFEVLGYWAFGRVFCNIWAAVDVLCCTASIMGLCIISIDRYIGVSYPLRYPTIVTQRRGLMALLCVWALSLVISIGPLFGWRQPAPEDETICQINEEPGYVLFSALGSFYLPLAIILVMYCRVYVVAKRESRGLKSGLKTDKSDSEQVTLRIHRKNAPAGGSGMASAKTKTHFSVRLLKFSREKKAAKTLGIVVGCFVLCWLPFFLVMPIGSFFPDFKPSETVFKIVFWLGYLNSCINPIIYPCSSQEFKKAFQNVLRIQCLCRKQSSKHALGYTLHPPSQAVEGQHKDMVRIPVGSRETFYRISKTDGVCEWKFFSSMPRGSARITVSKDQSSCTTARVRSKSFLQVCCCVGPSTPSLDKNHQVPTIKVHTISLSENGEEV

[11] = target: T6, Adenosine receptor A3 (Homo sapiens, UniProt P0DMS8); experiment: Displacement of [125I]N6-(4-amino-3-iodobenzyl)adenosine-5'-N-methyluronamide from human A3AR expressed in HEK293T cells pre-incubated for 10 mins before radioligand addition and measured 90 mins after radioligand addition by micro beta scintillation counting analysis relative to control; format: cell-based, HEK-293T
T6 sequence (P0DMS8 whole entry): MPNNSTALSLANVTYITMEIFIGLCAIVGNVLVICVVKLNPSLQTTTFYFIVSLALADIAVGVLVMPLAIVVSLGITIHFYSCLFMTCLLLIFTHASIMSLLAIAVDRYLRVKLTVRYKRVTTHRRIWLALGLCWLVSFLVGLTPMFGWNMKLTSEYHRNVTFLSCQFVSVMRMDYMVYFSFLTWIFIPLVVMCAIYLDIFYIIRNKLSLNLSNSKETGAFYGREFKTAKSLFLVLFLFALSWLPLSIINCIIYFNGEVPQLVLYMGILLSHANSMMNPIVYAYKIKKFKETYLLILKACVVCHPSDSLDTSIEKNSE

T2 sequence (Q01959 whole entry): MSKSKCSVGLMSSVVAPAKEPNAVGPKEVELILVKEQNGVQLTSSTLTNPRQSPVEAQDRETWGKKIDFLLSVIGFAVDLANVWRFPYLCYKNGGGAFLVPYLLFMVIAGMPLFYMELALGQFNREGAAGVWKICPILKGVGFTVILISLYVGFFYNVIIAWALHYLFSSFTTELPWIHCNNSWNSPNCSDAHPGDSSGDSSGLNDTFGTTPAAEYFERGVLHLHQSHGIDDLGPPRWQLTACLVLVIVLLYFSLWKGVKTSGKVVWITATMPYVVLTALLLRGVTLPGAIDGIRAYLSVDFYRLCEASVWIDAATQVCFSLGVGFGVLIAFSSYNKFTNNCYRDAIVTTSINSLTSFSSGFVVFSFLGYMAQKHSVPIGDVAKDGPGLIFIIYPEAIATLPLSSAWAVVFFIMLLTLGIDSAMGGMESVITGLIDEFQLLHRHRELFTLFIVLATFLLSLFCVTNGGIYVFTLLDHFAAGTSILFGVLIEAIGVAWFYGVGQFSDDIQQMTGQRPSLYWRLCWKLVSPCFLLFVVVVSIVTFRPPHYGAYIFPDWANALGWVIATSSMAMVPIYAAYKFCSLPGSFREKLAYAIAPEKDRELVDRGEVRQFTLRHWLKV
Alpha-2B adrenergic receptor, sequence (P18089 whole entry): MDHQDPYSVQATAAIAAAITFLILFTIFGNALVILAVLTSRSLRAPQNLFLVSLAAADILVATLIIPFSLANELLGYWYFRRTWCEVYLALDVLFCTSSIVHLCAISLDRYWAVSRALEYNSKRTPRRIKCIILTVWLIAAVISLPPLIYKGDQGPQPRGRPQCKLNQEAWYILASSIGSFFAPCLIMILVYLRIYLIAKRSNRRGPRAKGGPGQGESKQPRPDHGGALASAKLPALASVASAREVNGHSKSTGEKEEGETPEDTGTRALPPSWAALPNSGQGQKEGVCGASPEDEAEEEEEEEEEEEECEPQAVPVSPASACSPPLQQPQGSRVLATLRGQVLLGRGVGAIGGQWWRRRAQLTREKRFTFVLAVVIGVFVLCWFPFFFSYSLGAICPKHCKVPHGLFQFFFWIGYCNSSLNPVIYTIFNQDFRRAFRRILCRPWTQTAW
Sodium-dependent noradrenaline transporter, sequence (P23975 whole entry): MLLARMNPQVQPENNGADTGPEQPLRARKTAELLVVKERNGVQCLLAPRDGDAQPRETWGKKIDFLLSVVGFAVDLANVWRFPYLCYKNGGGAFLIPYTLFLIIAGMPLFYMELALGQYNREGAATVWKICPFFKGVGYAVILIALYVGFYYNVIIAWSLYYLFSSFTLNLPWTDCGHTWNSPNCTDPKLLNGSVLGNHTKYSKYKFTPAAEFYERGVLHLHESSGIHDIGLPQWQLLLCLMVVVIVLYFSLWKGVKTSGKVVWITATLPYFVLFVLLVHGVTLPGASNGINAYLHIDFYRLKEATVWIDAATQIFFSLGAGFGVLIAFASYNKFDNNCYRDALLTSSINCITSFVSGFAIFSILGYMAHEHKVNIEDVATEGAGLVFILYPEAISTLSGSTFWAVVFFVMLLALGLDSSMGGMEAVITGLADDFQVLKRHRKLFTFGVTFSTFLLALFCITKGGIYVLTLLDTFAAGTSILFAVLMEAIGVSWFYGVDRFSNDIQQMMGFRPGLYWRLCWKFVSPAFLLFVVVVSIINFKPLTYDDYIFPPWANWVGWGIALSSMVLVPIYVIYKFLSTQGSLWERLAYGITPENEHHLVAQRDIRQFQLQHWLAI

## CNc1nc(C#Cc2ccc(Cl)s2)nc2c1ncn2[C@@H]1O[C@H](C(=O)OC)[C@@H](O)[C@H]1O
[1]
  Activity: inactive
[2]
  Activity: inactive
[2]; read-out: EC50
  pEC50: < 5.00
[3]
  Activity: 269%
[3]; read-out: EC50
  pEC50: 6.07
[4]
  pKi: 5.00 to 5.30
[5]
  Activity: 312%
[5]; read-out: EC50
  pEC50: 6.90
[6]
  pIC50: 6.40
[7]
  pKi: 5.49
[8]
  pEC50: < 5.00
[9]
  pKi: < 5.00
[10]
  pKi: < 5.00
[11]
  pKi: 7.94
